# Experimental data pooled from the literature.
# Compare with care: the assays were run in different laboratories.
# HDAC8: Histone deacetylase 8 (HDAC8, Homo sapiens, UniProt Q9BY41)
# BAZ1B: Tyrosine-protein kinase BAZ1B (BAZ1B, Homo sapiens, UniProt Q9UIG0)
# murD: UDP-N-acetylmuramoylalanine--D-glutamate ligase (murD, Escherichia coli K-12, UniProt P14900)
# BRD4 BD1: Bromodomain-containing protein 4, BD1 (BRD4, Homo sapiens, UniProt O60885)
Compound,target,observed,mode,technique,tested at,measurement,value
Oc1ccc(-c2nc(-c3ccncc3)c(-c3ccc(F)cc3)[nH]2)cc1,"Histone acetyltransferase KAT2B (KAT2B, Homo sapiens, UniProt Q92831)",thermal stability,,DSF,10 µM,ΔTm,-0.19 °C
CCCOc1ccc(OC)c(F)c1C(=O)c1ccc(C(=O)N[C@@H]2CNC[C@H]2NC(=O)c2ccc3[nH]ncc3c2)cc1,"cGMP-dependent protein kinase 1 (PRKG1, Homo sapiens, UniProt Q13976)",enzyme activity,inhibitor,,10 µM,remaining activity,-6%
O=c1c(O)c(-c2ccc(O)c(O)c2)oc2cc(O)cc(O)c12,HDAC8,enzyme activity,inhibitor,,10 µM,inhibition,68%
Cc1cc2c(cc1N1C(=O)c3cccc4c(Cl)ccc(c34)C1=O)n(C)c(=O)n2C,BAZ1B,thermal stability,,DSF,10 µM,ΔTm,-1 °C
O=[N+]([O-])c1ccccc1S(=O)(=O)Oc1ccccc1C=NNS(=O)(=O)c1ccc2ccccc2c1,murD,enzyme activity,inhibitor,absorbance,50 µM,remaining activity,71%
Nc1ncnc2occ(-c3ccc(NC(=O)Nc4cc(C(F)(F)F)ccc4F)cc3)c12,"Cyclin-dependent kinase 11B (CDK11B, Homo sapiens, UniProt P21127)",cell-free assay,,,20 µM,remaining signal,0.4%
O=c1c(O)c(-c2ccc(O)cc2)oc2cc(O)cc(O)c12,HDAC8,enzyme activity,inhibitor,,10 µM,inhibition,66.3%
O=C(Nc1ccc(C=NNS(=O)(=O)c2ccc3ccccc3c2)cc1)c1ccc([N+](=O)[O-])cc1,murD,enzyme activity,inhibitor,absorbance,50 µM,remaining activity,81%
CN(C)CCN1CCN(c2nc(NCc3cccc(Cl)c3)c3cc(-c4ccc(=O)n(C)c4)ccc3n2)CC1,BRD4 BD1,thermal stability,,DSF,250 µM,ΔTm,15 °C
O=[N+]([O-])c1cccc(COc2ccccc2C=NNS(=O)(=O)c2ccc3ccccc3c2)c1,murD,enzyme activity,inhibitor,absorbance,50 µM,remaining activity,70%
Cc1ccc(C(=O)Nc2ccc(CN3CCN(C)CC3)c(C(F)(F)F)c2)cc1C#Cc1cnc2cccnn12,"Mitogen-activated protein kinase kinase kinase 4 (MAP3K4, Homo sapiens, UniProt Q9Y6R4)",enzyme activity,inhibitor,,23.5 nM,remaining activity,95%
NS(=O)(=O)c1ccc(Nc2nc(-c3ccc(F)cc3)c3ccccc3n2)cc1,BRD4 BD1,binding,,competition with immobilised ligand,1 µM,remaining binding,5%
Cc1cnc(Nc2ccc(OCCN3CCCC3)cc2)nc1Nc1cccc(S(=O)(=O)NC(C)(C)C)c1,BAZ1B,thermal stability,,DSF,10 µM,ΔTm,-0.02 °C
O=C(Nc1ccc(C=NNS(=O)(=O)c2ccc3ccccc3c2)cc1)c1ccccc1,murD,enzyme activity,inhibitor,absorbance,100 µM,remaining activity,56%
CC(C)[C@@H]1NC(=O)[C@@H]2CCCN2C(=O)[C@H](Cc2ccccc2)NC(=O)CSC[C@@H](C(=O)N[C@@H](Cc2ccc(O)cc2)C(N)=O)NC(=O)[C@H](Cc2c[nH]c3ccccc23)NC(=O)[C@H](CCCCN)NC(=O)[C@H](Cc2ccccc2)N(C)C(=O)[C@H](Cc2ccccc2)NC1=O,BRD4 BD1,thermal stability,,DSF,200 µM,ΔTm,-0.27 °C
N#Cc1ccc(COc2ccccc2C=NNS(=O)(=O)c2cccc([N+](=O)[O-])c2)cc1,murD,enzyme activity,inhibitor,absorbance,100 µM,remaining activity,74%
C[S+]([O-])c1ccc(-c2nc(-c3ccncc3)c(-c3ccc(F)cc3)[nH]2)cc1 (centres unmarked),"Bromodomain-containing protein 4, BD2 (BRD4, Homo sapiens, UniProt O60885)",thermal stability,,DSF,10 µM,ΔTm,1.67 °C
